Assay results of several laboratories.
Each line is one published result; the experiments were not run side by side.
Target: Serine/threonine-protein kinase MARK2 (MARK2, Homo sapiens, UniProt Q7KZI7)

| Compound | effect on | action | technique | concentration | quantity | value |
| --- | --- | --- | --- | --- | --- | --- |
| COc1ncccc1-c1cnn2ccc(N3CCN(C(=O)OC(C)C)CC3)nc12 | binding |  | competition with immobilised ligand | 1 µM | remaining binding | 80% |
| Cn1cc(-c2cc(F)cc(N3CCn4c(cc5c4CCCC5)C3=O)c2CO)cc(Nc2ccc(N3CCN(C4COC4)CC3)cn2)c1=O | enzyme activity | inhibitor |  | 0.1 µM | inhibition | 14% |
| Nc1ncc(-c2nc(N3CCOCC3)nc(N3CCOCC3)n2)c(C(F)F)n1 | binding |  | competition with immobilised ligand | 10 µM | remaining binding | 77% |
| C#Cc1n[nH]c2c(-c3cn([C@@H](C)c4ccccc4)c(=O)[nH]c3=O)cc(F)cc12 | enzyme activity | inhibitor |  | 0.1 µM | inhibition | 2% |
| Cn1cncc1[C@](O)(COc1ccc(C#N)cc1-c1ccc(OC(F)(F)F)cc1)c1ccc(C#N)cc1 | cell-free assay |  | competition with immobilised ligand | 1 µM | remaining binding | 95% |
| C#Cc1n[nH]c2c(-c3cn(C(C)c4ccccn4)c(=O)[nH]c3=O)cc(F)cc12 (stereo not shown) | enzyme activity | inhibitor |  | 1 µM | inhibition | 5.8% |
| O=c1[nH]c2ccccc2n1C1CCN(Cc2ccc(-c3[nH]c4cc5ncnc5cc4nc3-c3ccccc3)cc2)CC1 | cell-free assay |  |  | 0.5 µM | remaining signal | 92.2% |
| Cn1cc(-c2cccc(N3CCc4c(sc5c4CC(C)(C)C5)C3=O)c2CO)cc(Nc2ccncn2)c1=O | enzyme activity | inhibitor |  | 1 µM | inhibition | 10% |
| CC(C)(C)c1cc(C=C(C#N)C#N)cc(Br)c1O | enzyme activity | inhibitor |  | 0.5 µM | remaining activity | 81.6% |
| Cc1nn(C)cc1-c1nc2c(N3CCN(Cc4ccc(Cl)cc4)CC3)c(Cl)cnc2[nH]1 | binding |  | competition with immobilised ligand | 1 µM | remaining binding | 93% |
